Screening data (PubChem BioAssay)
SENP7 inh – SENP7 protease inhibitors, primary screen, biochemical, luminescence, uHTS | 330,000 compounds, 1.5% hits | recombinant SENP7, Z-RLRGG-aminoluciferin luminescence, 40 min | Sentrin-specific protease 7 (Homo sapiens), Q9BQF6 | inhibition, % at 5 µM;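 active = inhibition above about 50% at the single test dose, limit read from the data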;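 also: plate controls were DMSO with enzyme for no effect and no enzyme buffer wells for full effect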
Target sequence (Q9BQF6 706-1050 limits assumed): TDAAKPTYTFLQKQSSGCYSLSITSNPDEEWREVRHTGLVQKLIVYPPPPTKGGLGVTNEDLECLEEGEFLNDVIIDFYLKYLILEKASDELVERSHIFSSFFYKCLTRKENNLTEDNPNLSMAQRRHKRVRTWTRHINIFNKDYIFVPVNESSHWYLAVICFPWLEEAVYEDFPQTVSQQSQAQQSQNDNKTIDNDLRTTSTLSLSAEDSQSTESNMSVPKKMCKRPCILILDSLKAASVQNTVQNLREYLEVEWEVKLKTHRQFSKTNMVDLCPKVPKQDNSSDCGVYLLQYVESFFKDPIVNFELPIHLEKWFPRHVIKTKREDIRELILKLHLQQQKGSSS
SENP1 inh – human SENP1 catalytic domain inhibitors, primary screen, biochemical, FRET, uHTS. Sentrin-specific protease 1 (Homo sapiens), Q9P0U3. AID 624204, 2012. recombinant SENP1 catalytic domain, CyPet-SUMO1-YPet FRET cleavage. 360,000 compounds, 0.21% hits. inhibition, % at 10 µM;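 active = inhibition at least 30% at 10 µM, raw YFP signal under a set limit, fluorescence ratio 0.5 to 1.5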;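 also: 0% = enzyme with DMSO and 100% = no enzyme wells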
Target sequence (Q9P0U3 419-644 limits assumed): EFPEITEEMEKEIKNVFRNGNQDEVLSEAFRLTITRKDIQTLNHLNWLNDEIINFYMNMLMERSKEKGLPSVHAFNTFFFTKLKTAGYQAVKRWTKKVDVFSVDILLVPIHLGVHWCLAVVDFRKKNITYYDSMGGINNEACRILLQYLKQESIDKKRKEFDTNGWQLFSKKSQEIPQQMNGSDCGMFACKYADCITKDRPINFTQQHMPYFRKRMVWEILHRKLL
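Controls: no-enzyme wells low, DMSO-plus-enzyme wells high control. Test system: human recombinant His6-tagged SENP1 catalytic domain enzyme. Reagent: SFCypet-SUMO1-SFYpet FRET protein substrate, 25 nM final. Doses: one dose per compound, 10 µM, 0.5% DMSO. Detection: FRET, CFP and YFP emission. Timing: 50 min reaction at room temperature.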
SENP8 block-1 – SENP8 protease inhibitors, primary screen, biochemical, luminescence | 330,000 compounds, 1.2% hits | inhibition, % at 10 µM | Sentrin-specific protease 8 (Homo sapiens), Q96LD8 | AID 2540, 2010 | purified SENP8, Z-RLRGG-aminoluciferin cleavage; in the data active = inhibition above about 50%
SENP8 block-2 – human SENP8 protease inhibitors, primary screen, biochemical, fluorescence, Nedd8 protein substrate, uHTS; AID 602440, 2012; Sentrin-specific protease 8 (Homo sapiens), Q96LD8; 360,000 compounds, 0.64% hits; recombinant SENP8; inhibition, % at 20 µM; in the data active = inhibition mostly above about 40%, no sharp cut-off; inactive = mostly below about 27%
SENP6 block – SENP6 protease inhibitors, primary screen, biochemical, luminescence, uHTS; Sentrin-specific protease 6 (Homo sapiens), Q9GZR1; Recombinant SENP6 catalytic domain, aminoluciferin luminescence; inhibition, % at 10 µM; 330,000 compounds, 1.8% hits;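 active = inhibition above about 50% at the single tested dose, limit read from the data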;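 also: plate controls were DMSO wells with enzyme for no effect and DMSO wells lacking enzyme for full effect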
SENP8 conf – human SENP8 protease inhibitors, confirmation, biochemical, Nedd8 protein substrate, single concentration. shares compounds with SENP8 block-2. purified SENP8, Nedd8-AMC/pro-Nedd8 cleavage fluorescence, 30 min. inhibition, % at 25 µM. 1,400 compounds, 15% hits. AID 624319, 2012; in the data active = inhibition mostly above about 39%, no sharp cut-off; inactive = mostly below about 34%
Starred values were filed as active, the others as inactive; x = no result shown. Compounds with a hit are over-represented: about 2.5% of the library has one in this group of screens.

SMILES	SENP7 inh	SENP1 inh	SENP8 block-1	SENP8 block-2	SENP6 block	SENP8 conf
Cc1cc(=O)n(-c2ccc3ccccc3n2)[nH]1	4	3	-3	47*	16	17
COC(=O)CSc1ncccc1-c1nc2ccccc2[nH]1	-6	-2	-14	-59	-3	x
O=C(CSc1nnc(-c2ccc(Br)cc2)n1CCc1ccccc1)NC1CCS(=O)(=O)C1 (centres undefined)	4	2	3	20	1	x
Cc1cc(OCC(=O)C(C)(C)C)c2c(-c3ccccc3)cc(=O)oc2c1	-1	0	3	-45	-3	x
Clc1ccc(-c2nnc(SCc3nc4ccccc4[nH]3)o2)c(Cl)c1	2	8	0	8	-7	x
CCc1ccc(C(=O)NNc2ccccc2F)cc1	1	3	1	26*	-8	2
Cc1ccc(N(Cc2ccccc2F)S(C)(=O)=O)cc1C	0	0	1	2	8	x
O=C(COC(=O)/C=C/c1ccco1)NCCN1C(=O)CSC1=O	x	1	x	4	x	x
CC(C)c1cccc(C(C)C)c1NC(=O)CNCc1ccccc1F	-3	0	-9	26	-16	x
O=C(CN1C(=O)C2CC=CCC2C1=O)Nc1ccc(F)cc1F (centres undefined)	4	2	0	11	-5	x
COc1cccc2sc3cc(C#Cc4ccccn4)ccc3c(=O)c12	-1	-33	11	-242	17	x
O=C(COc1cc2oc(=O)c3c(c2cc1Cl)CCC3)Nc1ccccn1	0	1	8	-97	-2	x
O=C(c1ccc(Cl)cc1)N1CCN(c2ccc(N3CCOCC3)nn2)CC1	x	-19	x	-498	x	x
COc1cccc(OC)c1C(=O)NC(=S)N1CCCCC1c1cccnc1 (centres undefined)	2	1	0	52*	11	16
Cc1cc(OCC(=O)Nc2ccc(Br)cc2)cc2c1C(=O)CC(C)(C)O2	2	1	-8	41*	-8	16
Cc1csc2nc(CSc3nncn3-c3ccccc3)c(Br)n12	1	-2	1	18	-22	x
Cc1cc(C(=O)Nc2ccncc2)c(C)o1	x	-1	x	14	x	x
COc1ccc(N(CCC#N)C(=O)/C(C#N)=C\c2cccs2)cc1	-2	4	-11	34*	-19	10
CCN(CC)c1ccc(NC(=O)c2ccc(Br)o2)cc1	27	1	13	12	-16	x
CCSc1nnc(NC(NC(=O)c2ccco2)(C(F)(F)F)C(F)(F)F)s1	-1	0	3	41*	11	28
CCn1c(C)nc2cc(C(=O)NNS(=O)(=O)c3ccccc3F)ccc21	-1	2	5	42*	-12	-8
Cc1ccc(C)c(NC(=O)c2ccc(S(=O)(=O)C(F)F)cc2)c1	1	3	-1	4	-2	x
CCOc1ccc(OCC(=O)Nc2ccc(S(=O)(=O)Nc3cc(C)nc(C)n3)cc2)cc1	-5	-1	-2	42*	-11	5
COc1ccc(-c2cc(C(=O)Nc3ccc(Br)cc3)no2)cc1	-8	0	0	10	-10	x
Cc1nnsc1C(=O)NC1CCCc2c1cnn2-c1ccc(C(C)(C)C)cc1 (centres undefined)	4	2	0	-7	0	x
SMILES	SENP7 inh	SENP1 inh	SENP8 block-1	SENP8 block-2	SENP6 block	SENP8 conf
Cc1ccc2[nH]c(C)c(/C=C/c3cc[n+](C)cc3)c2c1	1	-24	7	40*	-6	32
COc1ccccc1NC(=O)CSC(N)=O	-4	2	-4	46*	-10	17
CNc1ncnc(Sc2ccc(Cl)cc2)c1[N+](=O)[O-]	0	1	8	42*	-3	4
O=C(CCC(=O)N1CCc2ccccc2C1)N1CCN(S(=O)(=O)c2ccccc2)CC1	3	-4	7	43*	17	64*
c1ccc(-c2cnc(-c3cccnc3)o2)cc1	4	1	0	-482	0	x
O=C(Nc1cccc(Cl)c1)c1ccc(NCCCN2CCOCC2)c([N+](=O)[O-])c1	0	3	-6	41*	-6	13
C/C(Cc1ccccc1)=N\NC(=O)CNC(=O)c1ccccc1Br	2	3	2	20	7	x
O=C(NCCN1CCOCC1)c1ccc([N+](=O)[O-])cc1[N+](=O)[O-]	-9	-2	5	46*	-12	17
O=c1oc(-c2cc3ccccc3o2)nc2sc3c(c12)CCCC3	-7	-21	0	-123	-23	x
COc1ccccc1NC(=O)c1cn(C)c(=O)c2cc(OC)c(OC)cc12	-10	1	-7	42*	-9	63*
Cc1ccnc(NS(=O)(=O)c2ccc(NS(=O)(=O)c3ccc(Br)cc3)cc2)n1	1	-16	-1	2	-4	x
CC1=CC2(O)OCCN(CCO)C2=CC1=O (centres undefined)	3	-4	8	44*	9	32
Cc1ccccc1OCC(=O)OCC(=O)NCC1CCCO1 (centres undefined)	-7	6	4	-10	-11	x
CCC(C)(C)C1CCC(=NNC(=S)Nc2ccccc2)CC1 (centres undefined)	5	2	5	45*	-10	0
Fc1cccc(-c2csc(-c3ccno3)n2)c1	14	-4	5	20	23	x
CC(Nc1c([N+](=O)[O-])c(=O)oc2ccccc12)C(Cl)c1ccccc1 (centres undefined)	4	-1	2	52*	-13	11
CC(=O)N/C(=C\c1ccccc1)C(=O)OCC(=O)NC1CCS(=O)(=O)C1 (centres undefined)	5	3	-2	14	-2	x
O=C(C1=NN[C@@H]2C(=O)N(c3cccc(C(F)(F)F)c3)C(=O)[C@H]12)c1cnccn1	5	-2	-8	23	-4	x
CCN(CC(=O)NCc1cccs1)c1ccc(S(=O)(=O)N2CCN(C)CC2)cn1	4	2	3	-6	-5	x
